{
  "source": "ChEMBL document CHEMBL3351385",
  "about": "“Synthesis and preliminary mechanistic evaluation of 5-(p-tolyl)-1-(quinolin-2-yl)pyrazole-3-carboxylic acid amides with potent antiproliferative activity on human cancer cell lines” (Eur J Med Chem, 2014)",
  "key": {"[1]": {"assay": "Cytotoxicity against human HuH7 cells after 72 hrs by SRB assay", "format": "functional, cell-based", "settings": "Huh-7, 72 h", "summary_of_the_method": "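Cells kept in DMEM with 10% FCS and penicillin/streptomycin at 37°C, 5% CO2. 2000–3000 cells/well were seeded, and medium was refreshed the next day. DMSO solutions were added over 2.5–40 µM with matched DMSO-only controls for 72 h. Cells were then TCA-fixed, stained with 0.4% SRB in 1% acetic acid, solubilized in 10 mM Tris pH 8 and read at 515 nm. Data were normalized to DMSO wells and expressed as mean ±SD.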"}, "Huh-7": {"test_system": "Huh-7", "assay": "Induction of cell death in human HuH7 cells assessed as induction of intracytoplasmic vacuoles at cytotoxic IC50 level after 72 hrs by inverted light microscopy", "format": "functional, cell-based", "summary_of_the_method": "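They were viewed under an inverted light microscope at 20× for death morphology, including intracytoplasmic vacuoles.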"}, "[2]": {"target": "Dual specificity mitogen-activated protein kinase kinase 6 (Homo sapiens) (UniProt P52564)", "assay": "Inhibition of MKK6 (unknown origin) assessed as remaining enzyme activity at 10 uM by radioactive [33P]-ATP filter binding assay"}, "[3]": {"target": "Mitogen-activated protein kinase 15 (Homo sapiens) (UniProt Q8TD08)", "sequence (Q8TD08 whole entry)": "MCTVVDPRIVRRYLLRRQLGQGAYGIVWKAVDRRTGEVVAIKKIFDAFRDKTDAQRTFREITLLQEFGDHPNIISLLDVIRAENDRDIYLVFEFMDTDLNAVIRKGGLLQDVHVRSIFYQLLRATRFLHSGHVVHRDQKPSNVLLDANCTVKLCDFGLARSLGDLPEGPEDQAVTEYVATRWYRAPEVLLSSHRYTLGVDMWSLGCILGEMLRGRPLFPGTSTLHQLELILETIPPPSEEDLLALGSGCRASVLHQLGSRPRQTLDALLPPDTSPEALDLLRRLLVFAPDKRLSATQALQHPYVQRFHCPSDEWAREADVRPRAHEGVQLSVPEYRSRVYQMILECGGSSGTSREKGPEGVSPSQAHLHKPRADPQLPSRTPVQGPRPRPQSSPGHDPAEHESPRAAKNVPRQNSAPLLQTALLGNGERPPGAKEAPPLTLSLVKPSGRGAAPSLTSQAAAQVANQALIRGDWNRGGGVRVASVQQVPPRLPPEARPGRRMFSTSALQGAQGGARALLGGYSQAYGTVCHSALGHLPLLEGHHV", "assay": "Inhibition of ERK8 (unknown origin) assessed as remaining enzyme activity at 10 uM by radioactive [33P]-ATP filter binding assay", "summary_of_the_method": "(§1)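 A single 10 µM concentration was tested across a 140-kinase panel. Activity was measured by a radioactive 33P-ATP filter-binding assay run at the International Center for Kinase Profiling, University of Dundee.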"}, "[4]": {"target": "MAP kinase-activated protein kinase 2 (Homo sapiens) (UniProt P49137)", "sequence (P49137 whole entry, looked up)": "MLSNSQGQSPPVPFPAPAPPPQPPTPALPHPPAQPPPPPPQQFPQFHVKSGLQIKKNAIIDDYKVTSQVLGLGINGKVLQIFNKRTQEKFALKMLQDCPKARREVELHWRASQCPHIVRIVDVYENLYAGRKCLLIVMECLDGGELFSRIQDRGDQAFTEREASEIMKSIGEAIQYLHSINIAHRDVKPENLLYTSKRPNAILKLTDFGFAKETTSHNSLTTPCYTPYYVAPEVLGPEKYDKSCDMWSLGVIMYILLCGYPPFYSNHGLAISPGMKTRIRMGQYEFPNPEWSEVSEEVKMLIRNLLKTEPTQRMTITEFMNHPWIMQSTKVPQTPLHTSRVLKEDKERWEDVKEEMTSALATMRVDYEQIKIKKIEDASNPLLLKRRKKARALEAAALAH", "assay": "Inhibition of MAPKAPK2 (unknown origin) assessed as remaining enzyme activity at 10 uM by radioactive [33P]-ATP filter binding assay"}, "[5]": {"target": "CDK9/cyclin T1 (Homo sapiens) (UniProt O60563+P50750)", "assay": "Inhibition of CDK9/Cyclin-T1 (unknown origin) assessed as remaining enzyme activity at 10 uM by radioactive [33P]-ATP filter binding assay", "format": "protein-complex assay", "summary_of_the_method": "as §1"}, "[6]": {"target": "Aurora kinase B (Homo sapiens) (UniProt Q96GD4)", "assay": "Inhibition of Aurora B (unknown origin) assessed as remaining enzyme activity at 10 uM by radioactive [33P]-ATP filter binding assay", "summary_of_the_method": "as §1"}, "[7]": {"target": "MAP/microtubule affinity-regulating kinase 4 (Homo sapiens) (UniProt Q96L34)", "assay": "Inhibition of MARK4 (unknown origin) assessed as remaining enzyme activity at 10 uM by radioactive [33P]-ATP filter binding assay"}, "[8]": {"target": "Tyrosine-protein kinase ABL1 (Homo sapiens) (UniProt P00519)", "assay": "Inhibition of ABL (unknown origin) assessed as remaining enzyme activity at 10 uM by radioactive [33P]-ATP filter binding assay", "summary_of_the_method": "as §1"}, "[9]": {"target": "Protein-tyrosine kinase 6 (Homo sapiens) (UniProt Q13882)", "assay": "Inhibition of BRK (unknown origin) assessed as remaining enzyme activity at 10 uM by radioactive [33P]-ATP filter binding assay", "summary_of_the_method": "as §1"}, "[10]": {"target": "Ephrin type-A receptor 4 (Homo sapiens) (UniProt P54764)", "assay": "Inhibition of EPHA4 (unknown origin) assessed as remaining enzyme activity at 10 uM by radioactive [33P]-ATP filter binding assay", "summary_of_the_method": "as §1"}, "[11]": {"target": "Ephrin type-B receptor 3 (Homo sapiens) (UniProt P54753)", "assay": "Inhibition of EPHB3 (unknown origin) assessed as remaining enzyme activity at 10 uM by radioactive [33P]-ATP filter binding assay", "summary_of_the_method": "as §1"}, "[12]": {"target": "Ephrin type-B receptor 4 (Homo sapiens) (UniProt P54760)", "assay": "Inhibition of EPHB4 (unknown origin) assessed as remaining enzyme activity at 10 uM by radioactive [33P]-ATP filter binding assay", "summary_of_the_method": "as §1"}, "[13]": {"target": "Insulin receptor (Homo sapiens) (UniProt P06213)", "assay": "Inhibition of IR (unknown origin) assessed as remaining enzyme activity at 10 uM by radioactive [33P]-ATP filter binding assay"}, "[14]": {"target": "Vascular endothelial growth factor receptor (Homo sapiens) (UniProt P17948+P35916+P35968)", "assay": "Inhibition of VEGFR (unknown origin) assessed as remaining enzyme activity at 10 uM by radioactive [33P]-ATP filter binding assay", "format": "protein assay"}, "[15]": {"target": "NUAK family SNF1-like kinase 1 (Homo sapiens) (UniProt O60285)", "assay": "Inhibition of NUAK1 (unknown origin) assessed as remaining enzyme activity at 10 uM by radioactive [33P]-ATP filter binding assay"}, "[16]": {"target": "Casein kinase I isoform delta (Homo sapiens) (UniProt P48730)", "assay": "Inhibition of CK1delta (unknown origin) assessed as remaining enzyme activity at 10 uM by radioactive [33P]-ATP filter binding assay", "summary_of_the_method": "as §1"}, "[17]": {"target": "Dual specificity tyrosine-phosphorylation-regulated kinase 1A (Homo sapiens) (UniProt Q13627)", "assay": "Inhibition of DYRK1A (unknown origin) assessed as remaining enzyme activity at 10 uM by radioactive [33P]-ATP filter binding assay", "summary_of_the_method": "as §1"}, "[18]": {"target": "Inhibitor of nuclear factor kappa-B kinase subunit beta (Homo sapiens) (UniProt O14920)", "sequence (O14920 whole entry)": "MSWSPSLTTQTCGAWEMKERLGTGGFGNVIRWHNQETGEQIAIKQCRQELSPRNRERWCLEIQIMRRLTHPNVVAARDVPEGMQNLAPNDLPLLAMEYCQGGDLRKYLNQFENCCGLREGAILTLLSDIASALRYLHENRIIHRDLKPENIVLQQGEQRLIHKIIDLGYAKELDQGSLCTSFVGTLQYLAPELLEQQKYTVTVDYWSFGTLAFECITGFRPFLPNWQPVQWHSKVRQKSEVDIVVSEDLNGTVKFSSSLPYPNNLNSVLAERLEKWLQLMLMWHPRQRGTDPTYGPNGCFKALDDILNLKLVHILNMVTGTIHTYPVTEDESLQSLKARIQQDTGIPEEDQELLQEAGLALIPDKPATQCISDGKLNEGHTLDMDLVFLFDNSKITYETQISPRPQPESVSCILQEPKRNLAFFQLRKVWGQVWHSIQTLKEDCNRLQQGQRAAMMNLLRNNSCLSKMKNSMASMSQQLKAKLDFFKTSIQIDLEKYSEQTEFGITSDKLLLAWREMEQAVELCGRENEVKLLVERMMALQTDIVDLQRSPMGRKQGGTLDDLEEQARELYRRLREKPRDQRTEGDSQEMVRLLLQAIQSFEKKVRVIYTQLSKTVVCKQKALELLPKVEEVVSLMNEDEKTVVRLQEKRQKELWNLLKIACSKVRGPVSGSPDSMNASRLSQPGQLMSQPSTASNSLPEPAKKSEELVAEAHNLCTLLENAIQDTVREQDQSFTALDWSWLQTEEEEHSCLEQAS", "assay": "Inhibition of IKKbeta (unknown origin) assessed as remaining enzyme activity at 10 uM by radioactive [33P]-ATP filter binding assay"}, "[19]": {"target": "Serine/threonine-protein kinase TBK1 (Homo sapiens) (UniProt Q9UHD2)", "sequence (Q9UHD2 whole entry)": "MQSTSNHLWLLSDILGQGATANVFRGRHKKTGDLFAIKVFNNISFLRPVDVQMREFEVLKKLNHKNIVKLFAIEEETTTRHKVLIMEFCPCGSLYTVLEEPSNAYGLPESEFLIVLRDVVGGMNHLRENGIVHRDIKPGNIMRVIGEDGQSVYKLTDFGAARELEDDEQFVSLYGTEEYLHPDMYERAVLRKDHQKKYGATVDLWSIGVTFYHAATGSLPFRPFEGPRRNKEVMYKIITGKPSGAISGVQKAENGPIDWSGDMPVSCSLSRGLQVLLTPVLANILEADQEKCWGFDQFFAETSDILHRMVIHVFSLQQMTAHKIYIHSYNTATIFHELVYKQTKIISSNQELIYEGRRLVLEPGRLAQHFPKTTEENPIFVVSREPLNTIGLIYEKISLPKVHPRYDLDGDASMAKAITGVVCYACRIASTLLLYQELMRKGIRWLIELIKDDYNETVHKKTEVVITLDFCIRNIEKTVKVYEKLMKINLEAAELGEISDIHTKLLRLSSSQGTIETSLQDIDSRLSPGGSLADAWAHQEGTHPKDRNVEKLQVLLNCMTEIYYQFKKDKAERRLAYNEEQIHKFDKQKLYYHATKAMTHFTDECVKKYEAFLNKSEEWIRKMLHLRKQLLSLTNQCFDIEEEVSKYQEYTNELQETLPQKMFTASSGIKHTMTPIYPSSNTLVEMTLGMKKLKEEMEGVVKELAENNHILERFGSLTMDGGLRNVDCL", "assay": "Inhibition of TBK1 (unknown origin) assessed as remaining enzyme activity at 10 uM by radioactive [33P]-ATP filter binding assay"}, "[20]": {"target": "Serine/threonine-protein kinase pim-2 (Homo sapiens) (UniProt Q9P1W9)", "assay": "Inhibition of PIM2 (unknown origin) assessed as remaining enzyme activity at 10 uM by radioactive [33P]-ATP filter binding assay"}, "[21]": {"target": "Homeodomain-interacting protein kinase 1 (Homo sapiens) (UniProt Q86Z02)", "assay": "Inhibition of HIPK1 (unknown origin) assessed as remaining enzyme activity at 10 uM by radioactive [33P]-ATP filter binding assay"}, "[22]": {"target": "Dual specificity protein kinase CLK2 (Homo sapiens) (UniProt P49760)", "assay": "Inhibition of CLK2 (unknown origin) assessed as remaining enzyme activity at 10 uM by radioactive [33P]-ATP filter binding assay", "summary_of_the_method": "as §1"}, "[23]": {"target": "Serine/threonine-protein kinase PAK 5 (Homo sapiens) (UniProt Q9P286)", "sequence (Q9P286 whole entry, looked up)": "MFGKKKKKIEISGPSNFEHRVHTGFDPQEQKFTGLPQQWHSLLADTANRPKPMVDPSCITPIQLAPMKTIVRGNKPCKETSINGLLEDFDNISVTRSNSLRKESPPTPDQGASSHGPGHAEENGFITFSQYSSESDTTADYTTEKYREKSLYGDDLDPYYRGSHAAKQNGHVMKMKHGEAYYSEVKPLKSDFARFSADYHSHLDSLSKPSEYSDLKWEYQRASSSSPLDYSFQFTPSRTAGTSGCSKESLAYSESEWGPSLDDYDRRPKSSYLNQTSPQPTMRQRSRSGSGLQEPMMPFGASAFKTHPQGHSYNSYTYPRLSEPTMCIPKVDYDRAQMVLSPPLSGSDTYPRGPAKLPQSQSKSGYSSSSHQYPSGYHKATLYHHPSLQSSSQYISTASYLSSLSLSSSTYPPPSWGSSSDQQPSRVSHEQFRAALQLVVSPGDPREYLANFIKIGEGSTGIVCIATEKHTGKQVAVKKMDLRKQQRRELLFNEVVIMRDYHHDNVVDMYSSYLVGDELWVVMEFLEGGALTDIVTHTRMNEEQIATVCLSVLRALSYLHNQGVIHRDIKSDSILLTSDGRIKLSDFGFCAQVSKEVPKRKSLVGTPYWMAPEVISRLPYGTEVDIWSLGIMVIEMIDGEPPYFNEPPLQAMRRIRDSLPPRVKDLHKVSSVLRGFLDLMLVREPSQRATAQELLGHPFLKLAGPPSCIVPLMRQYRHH", "assay": "Inhibition of PAK5 (unknown origin) assessed as remaining enzyme activity at 10 uM by radioactive [33P]-ATP filter binding assay"}, "[24]": {"target": "Mitogen-activated protein kinase kinase kinase kinase 3 (Homo sapiens) (UniProt Q8IVH8)", "sequence (Q8IVH8 whole entry)": "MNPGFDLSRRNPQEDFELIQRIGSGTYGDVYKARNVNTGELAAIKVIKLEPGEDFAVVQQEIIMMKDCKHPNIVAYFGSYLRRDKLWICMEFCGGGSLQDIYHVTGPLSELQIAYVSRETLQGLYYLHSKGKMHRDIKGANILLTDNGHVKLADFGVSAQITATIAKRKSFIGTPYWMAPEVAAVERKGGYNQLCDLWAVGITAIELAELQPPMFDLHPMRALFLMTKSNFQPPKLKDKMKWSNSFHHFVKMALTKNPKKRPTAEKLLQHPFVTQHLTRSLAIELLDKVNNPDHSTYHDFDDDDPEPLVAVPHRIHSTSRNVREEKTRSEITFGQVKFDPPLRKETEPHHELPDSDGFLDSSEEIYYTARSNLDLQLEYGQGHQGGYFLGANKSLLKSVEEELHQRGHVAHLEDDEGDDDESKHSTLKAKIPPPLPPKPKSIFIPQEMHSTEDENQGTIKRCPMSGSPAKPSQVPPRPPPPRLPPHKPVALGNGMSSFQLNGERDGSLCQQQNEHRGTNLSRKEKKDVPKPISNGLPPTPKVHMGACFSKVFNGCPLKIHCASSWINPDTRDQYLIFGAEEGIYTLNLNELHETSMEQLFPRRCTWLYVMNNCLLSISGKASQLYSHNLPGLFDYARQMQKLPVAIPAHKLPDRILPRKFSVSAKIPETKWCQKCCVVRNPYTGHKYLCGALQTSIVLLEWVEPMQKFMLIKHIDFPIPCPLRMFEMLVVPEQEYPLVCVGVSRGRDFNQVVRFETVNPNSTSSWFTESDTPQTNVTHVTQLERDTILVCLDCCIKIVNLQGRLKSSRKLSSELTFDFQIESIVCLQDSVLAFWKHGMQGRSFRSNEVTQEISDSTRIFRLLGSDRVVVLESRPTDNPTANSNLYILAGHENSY", "assay": "Inhibition of MAP4K3 (unknown origin) assessed as remaining enzyme activity at 10 uM by radioactive [33P]-ATP filter binding assay"}, "[25]": {"target": "Mitogen-activated protein kinase kinase kinase 11 (Homo sapiens) (UniProt Q16584)", "sequence (Q16584 whole entry, looked up)": "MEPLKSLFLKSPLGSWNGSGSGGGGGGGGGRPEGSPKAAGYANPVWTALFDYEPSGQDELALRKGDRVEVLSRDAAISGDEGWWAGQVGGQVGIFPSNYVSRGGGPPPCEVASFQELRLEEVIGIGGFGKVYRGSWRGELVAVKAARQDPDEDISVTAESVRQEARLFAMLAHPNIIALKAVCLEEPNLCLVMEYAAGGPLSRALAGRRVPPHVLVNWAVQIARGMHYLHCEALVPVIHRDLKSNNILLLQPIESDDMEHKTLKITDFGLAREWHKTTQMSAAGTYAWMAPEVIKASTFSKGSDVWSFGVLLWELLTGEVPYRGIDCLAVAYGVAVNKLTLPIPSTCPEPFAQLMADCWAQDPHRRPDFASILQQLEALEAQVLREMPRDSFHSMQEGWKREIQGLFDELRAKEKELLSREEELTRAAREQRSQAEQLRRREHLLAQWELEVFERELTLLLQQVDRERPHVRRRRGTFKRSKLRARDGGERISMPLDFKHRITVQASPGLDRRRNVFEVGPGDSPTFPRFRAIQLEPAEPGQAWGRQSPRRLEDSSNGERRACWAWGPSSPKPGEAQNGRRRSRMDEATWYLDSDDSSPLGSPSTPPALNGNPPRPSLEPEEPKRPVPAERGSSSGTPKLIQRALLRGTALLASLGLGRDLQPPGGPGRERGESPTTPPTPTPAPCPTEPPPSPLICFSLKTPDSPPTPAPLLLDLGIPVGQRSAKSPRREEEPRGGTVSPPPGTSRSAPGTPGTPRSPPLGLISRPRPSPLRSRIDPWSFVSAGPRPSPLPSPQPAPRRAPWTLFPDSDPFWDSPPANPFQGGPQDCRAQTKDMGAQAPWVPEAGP", "assay": "Inhibition of MLK3 (unknown origin) assessed as remaining enzyme activity at 10 uM by radioactive [33P]-ATP filter binding assay"}, "[26]": {"target": "Serine/threonine-protein kinase 16 (Homo sapiens) (UniProt O75716)", "assay": "Inhibition of MPSK1 (unknown origin) assessed as remaining enzyme activity at 10 uM by radioactive [33P]-ATP filter binding assay"}, "[27]": {"target": "Serine/threonine-protein kinase ULK2 (Homo sapiens) (UniProt Q8IYT8)", "assay": "Inhibition of ULK2 (unknown origin) assessed as remaining enzyme activity at 10 uM by radioactive [33P]-ATP filter binding assay"}},
  "note": "pIC50: −log10 of the molar value. Activity calls are given as the source filed them. The rule behind the calls is not given here.",
  "data": [
    {"smiles": "Cc1ccc(-c2cc(C(=O)Nc3ccnc(Cl)c3)nn2-c2ccc3ccccc3n2)cc1", "values": [
      {"measurement": "pIC50", "setting": "[1]", "value": 5.80},
      {"measurement": "Activity", "setting": "Huh-7", "value": "Active"},
      {"measurement": "Activity", "setting": "[2]", "value": 99, "unit": "%"},
      {"measurement": "Activity", "setting": "[3]", "value": 106, "unit": "%"},
      {"measurement": "Activity", "setting": "[4]", "value": 84, "unit": "%"},
      {"measurement": "Activity", "setting": "[5]", "value": 113, "unit": "%"},
      {"measurement": "Activity", "setting": "[6]", "value": 104, "unit": "%"},
      {"measurement": "Activity", "setting": "[7]", "value": 76, "unit": "%"},
      {"measurement": "Activity", "setting": "[8]", "value": 84, "unit": "%"},
      {"measurement": "Activity", "setting": "[9]", "value": 109, "unit": "%"},
      {"measurement": "Activity", "setting": "[10]", "value": 125, "unit": "%"},
      {"measurement": "Activity", "setting": "[11]", "value": 109, "unit": "%"},
      {"measurement": "Activity", "setting": "[12]", "value": 125, "unit": "%"},
      {"measurement": "Activity", "setting": "[13]", "value": 96, "unit": "%"},
      {"measurement": "Activity", "setting": "[14]", "value": 92, "unit": "%"},
      {"measurement": "Activity", "setting": "[15]", "value": 100, "unit": "%"},
      {"measurement": "Activity", "setting": "[16]", "value": 96, "unit": "%"},
      {"measurement": "Activity", "setting": "[17]", "value": 68, "unit": "%"},
      {"measurement": "Activity", "setting": "[18]", "value": 70, "unit": "%"},
      {"measurement": "Activity", "setting": "[19]", "value": 93, "unit": "%"},
      {"measurement": "Activity", "setting": "[20]", "value": 114, "unit": "%"},
      {"measurement": "Activity", "setting": "[21]", "value": 98, "unit": "%"},
      {"measurement": "Activity", "setting": "[22]", "value": 83, "unit": "%"},
      {"measurement": "Activity", "setting": "[23]", "value": 97, "unit": "%"},
      {"measurement": "Activity", "setting": "[24]", "value": 90, "unit": "%"},
      {"measurement": "Activity", "setting": "[25]", "value": 76, "unit": "%"},
      {"measurement": "Activity", "setting": "[26]", "value": 113, "unit": "%"},
      {"measurement": "Activity", "setting": "[27]", "value": 112, "unit": "%"}
    ]}
  ]
}
